Calls of active or inactive are those of the source. The rule behind the calls is not given here.
Assays:
[1] = biological target: Metabotropic glutamate receptor 4 (Rattus norvegicus) (UniProt P31423); assay: Displacement of [3H]ML128 from rat mGlu4 receptor expressed in CHO cells at 10 uM after 30 mins by liquid scintillation counting analysis; assay type: cell-based
Method in brief: (§1)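 Whole freshly harvested CHO cells stably expressing rat mGlu4 (G418-selected), 50 000 per tube, incubated with 10 nM [3H]1 plus competitor (0.01 nM–10 μM) 30 min at room temperature. Cells pelleted at 4 °C, washed three times with cold medium, lysed in 0.5% NaOH at 56 °C, then counted by liquid scintillation. Nonspecific binding defined with 10 μM unlabeled 1. Triplicates.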

[2] = biological target: Metabotropic glutamate receptor 4 (Rattus norvegicus, UniProt P31423); assay: Displacement of [3H]ML128 from rat mGlu4 receptor expressed in CHO cells after 30 mins by liquid scintillation counting analysis; assay type: cell-based; method in brief: as §1
Metabotropic glutamate receptor 4, sequence (P31423 whole entry): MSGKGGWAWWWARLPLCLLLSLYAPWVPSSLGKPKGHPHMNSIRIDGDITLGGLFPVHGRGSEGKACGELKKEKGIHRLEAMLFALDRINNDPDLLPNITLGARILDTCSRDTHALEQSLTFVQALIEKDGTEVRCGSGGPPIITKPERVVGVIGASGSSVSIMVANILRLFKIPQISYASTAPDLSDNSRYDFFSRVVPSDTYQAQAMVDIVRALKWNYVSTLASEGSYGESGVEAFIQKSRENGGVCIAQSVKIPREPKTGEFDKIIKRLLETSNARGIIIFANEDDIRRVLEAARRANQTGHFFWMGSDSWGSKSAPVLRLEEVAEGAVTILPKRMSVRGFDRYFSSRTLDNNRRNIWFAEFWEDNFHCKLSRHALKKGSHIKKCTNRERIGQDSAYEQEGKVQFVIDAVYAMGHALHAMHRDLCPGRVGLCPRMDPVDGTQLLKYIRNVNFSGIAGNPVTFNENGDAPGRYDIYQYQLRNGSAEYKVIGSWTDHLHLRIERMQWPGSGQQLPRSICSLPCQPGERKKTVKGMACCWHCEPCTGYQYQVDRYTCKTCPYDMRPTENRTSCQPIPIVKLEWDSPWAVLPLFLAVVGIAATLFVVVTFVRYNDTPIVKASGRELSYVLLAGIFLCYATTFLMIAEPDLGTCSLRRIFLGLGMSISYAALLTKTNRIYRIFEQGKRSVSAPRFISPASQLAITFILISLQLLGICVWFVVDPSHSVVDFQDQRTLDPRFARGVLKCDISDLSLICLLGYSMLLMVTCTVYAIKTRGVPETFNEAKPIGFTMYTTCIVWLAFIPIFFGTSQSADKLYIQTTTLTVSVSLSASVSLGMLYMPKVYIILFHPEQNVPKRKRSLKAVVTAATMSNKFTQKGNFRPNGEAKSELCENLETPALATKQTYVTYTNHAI

Cerebellum [3] = assay: Drug uptake in Sprague-Dawley rat cerebellum at 37 MBq, iv administered 5 mins post N-(3-(difluoromethoxy)phenyl)-2-picolinamide hydrochloride challenge measured after 20 mins by PET imaging analysis; assay type: ADME, organism-based; conditions: in vivo
Method in brief: (§2)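 Male Sprague–Dawley rats under 1.0–1.5% isoflurane/nitrous oxide received [18F]3 (37 MBq) via tail-vein catheter. Dynamic PET was acquired for 60 min, followed by CT for anatomy and attenuation correction. Regional brain time–activity curves were generated. For blocking, animals were given iv 5 min before tracer either 2·HCl 10 mg/kg in saline with 10% ethanol and 10% Tween20 (n = 4) or MTEP·HCl 10 mg/kg in 0.9% saline (n = 3).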

[4] = Drug metabolism in iv dosed Sprague-Dawley rat blood after 5 mins; assay type: ADME, organism-based; conditions: read-out: Drug metabolism
[5] = Drug metabolism in iv dosed rhesus monkey blood after 5 mins; conditions: in vivo
Thalamus [6] = assay: Drug uptake in Sprague-Dawley rat thalamus at 37 MBq, iv administered 5 mins post N-(3-(difluoromethoxy)phenyl)-2-picolinamide hydrochloride challenge measured after 20 mins by PET imaging analysis; assay type: ADME, organism-based; conditions: in vivo; method in brief: as §2
Cerebellum [7] = assay: Drug uptake in Sprague-Dawley rat cerebellum at 37 MBq, iv administered 5 mins post MTEP.HCl challenge measured after 20 mins by PET imaging analysis; assay type: ADME, organism-based; conditions: in vivo; method in brief: as §2
[8] = test system: Striatum (Macaca mulatta); assay: Drug uptake in rhesus monkey striatum at 189 MBq, iv after 40 mins by PET imaging analysis; conditions: in vivo
Cortex [9] = assay: Drug uptake in Sprague-Dawley rat cortex at 37 MBq, iv administered 5 mins post MTEP.HCl challenge measured after 20 mins by PET imaging analysis; assay type: ADME, organism-based; conditions: in vivo; method in brief: as §2
Striatum [10] = assay: Drug uptake in Sprague-Dawley rat striatum at 37 MBq, iv administered 5 mins post N-(3-(difluoromethoxy)phenyl)-2-picolinamide hydrochloride challenge measured after 20 mins by PET imaging analysis; assay type: ADME, organism-based; conditions: in vivo; method in brief: as §2
[11] = test system: Thalamus (Macaca mulatta); assay: Drug uptake in rhesus monkey thalamus at 189 MBq, iv after 20 mins by PET imaging analysis; conditions: in vivo
Hippocampus [12] = assay: Drug uptake in Sprague-Dawley rat hippocampus at 37 MBq, iv after 20 mins by PET imaging analysis; assay type: ADME, organism-based; conditions: in vivo; method in brief: as §2
Brain [13] = assay: Drug uptake in Sprague-Dawley rat whole brain at 37 MBq, iv administered 5 mins post N-(3-(difluoromethoxy)phenyl)-2-picolinamide hydrochloride challenge measured after 20 mins by PET imaging analysis; assay type: ADME, organism-based; conditions: in vivo; method in brief: as §2
[14] = test system: Striatum (Macaca mulatta); assay: Drug uptake in rhesus monkey striatum at 189 MBq, iv after 20 mins by PET imaging analysis; conditions: in vivo
[15] = test system: Thalamus (Macaca mulatta); assay: Drug uptake in rhesus monkey thalamus at 189 MBq, iv after 40 mins by PET imaging analysis; conditions: in vivo
[16] = test system: Striatum (Macaca mulatta); assay: Drug uptake in rhesus monkey striatum at 189 MBq, iv after 3 mins by PET imaging analysis; conditions: in vivo, 0.05 h
Cortex [17] = assay: Drug uptake in Sprague-Dawley rat cortex at 37 MBq, iv administered 5 mins post N-(3-(difluoromethoxy)phenyl)-2-picolinamide hydrochloride challenge measured after 20 mins by PET imaging analysis; assay type: ADME, organism-based; conditions: in vivo; method in brief: as §2
Thalamus [18] = assay: Drug uptake in Sprague-Dawley rat thalamus at 37 MBq, iv administered 5 mins post MTEP.HCl challenge measured after 20 mins by PET imaging analysis; assay type: ADME, organism-based; conditions: in vivo; method in brief: as §2
[19] = test system: Thalamus (Macaca mulatta); assay: Drug uptake in rhesus monkey thalamus at 189 MBq, iv after 3 mins by PET imaging analysis; conditions: in vivo, 0.05 h
[20] = test system: Cerebellum (Macaca mulatta); assay: Drug uptake in rhesus monkey cerebellum at 189 MBq, iv after 3 mins by PET imaging analysis; conditions: in vivo, 0.05 h
Hippocampus [21] = assay: Drug uptake in Sprague-Dawley rat hippocampus at 37 MBq, iv administered 5 mins post MTEP.HCl challenge measured after 20 mins by PET imaging analysis; assay type: ADME, organism-based; conditions: in vivo; method in brief: as §2
Brain [22] = assay: Drug uptake in Sprague-Dawley rat whole brain at 37 MBq, iv after 20 mins by PET imaging analysis; assay type: ADME, organism-based; conditions: in vivo; method in brief: as §2
[23] = test system: Hippocampus (Macaca mulatta); assay: Drug uptake in rhesus monkey hippocampus at 189 MBq, iv after 20 mins by PET imaging analysis; conditions: in vivo
[24] = test system: Hippocampus (Macaca mulatta); assay: Drug uptake in rhesus monkey hippocampus at 189 MBq, iv after 3 mins by PET imaging analysis; conditions: in vivo, 0.05 h
Hippocampus [25] = assay: Drug uptake in Sprague-Dawley rat hippocampus at 37 MBq, iv administered 5 mins post N-(3-(difluoromethoxy)phenyl)-2-picolinamide hydrochloride challenge measured after 20 mins by PET imaging analysis; assay type: ADME, organism-based; conditions: in vivo; method in brief: as §2
Striatum [26] = assay: Drug uptake in Sprague-Dawley rat striatum at 37 MBq, iv administered 5 mins post MTEP.HCl challenge measured after 20 mins by PET imaging analysis; assay type: ADME, organism-based; conditions: in vivo; method in brief: as §2
[27] = test system: Cerebellum (Macaca mulatta); assay: Drug uptake in rhesus monkey cerebellum at 189 MBq, iv after 20 mins by PET imaging analysis; conditions: in vivo
Cortex [28] = assay: Drug uptake in Sprague-Dawley rat cortex at 37 MBq, iv after 20 mins by PET imaging analysis; assay type: ADME, organism-based; conditions: in vivo; method in brief: as §2
Thalamus [29] = assay: Drug uptake in Sprague-Dawley rat thalamus at 37 MBq, iv after 20 mins by PET imaging analysis; assay type: ADME, organism-based; conditions: in vivo; method in brief: as §2
Striatum [30] = assay: Drug uptake in Sprague-Dawley rat striatum at 37 MBq, iv after 20 mins by PET imaging analysis; assay type: ADME, organism-based; conditions: in vivo; method in brief: as §2
Brain [31] = assay: Drug uptake in Sprague-Dawley rat whole brain at 37 MBq, iv administered 5 mins post MTEP.HCl challenge measured after 20 mins by PET imaging analysis; assay type: ADME, organism-based; conditions: in vivo; method in brief: as §2
[32] = Drug uptake in rhesus monkey cerebellum at 189 MBq, iv after 40 mins by PET imaging analysis; conditions: in vivo
Macaca mulatta = assay: Drug uptake in rhesus monkey hippocampus at 189 MBq, iv after 40 mins by PET imaging analysis; conditions: in vivo
Cerebellum [33] = assay: Drug uptake in Sprague-Dawley rat cerebellum at 37 MBq, iv after 20 mins by PET imaging analysis; assay type: ADME, organism-based; conditions: in vivo; method in brief: as §2
[34] = biological target: Metabotropic glutamate receptor 8 (Homo sapiens) (UniProt O00222); assay: Binding affinity to human mGlu8 receptor
Metabotropic glutamate receptor 8 (Homo sapiens), sequence (O00222 whole entry): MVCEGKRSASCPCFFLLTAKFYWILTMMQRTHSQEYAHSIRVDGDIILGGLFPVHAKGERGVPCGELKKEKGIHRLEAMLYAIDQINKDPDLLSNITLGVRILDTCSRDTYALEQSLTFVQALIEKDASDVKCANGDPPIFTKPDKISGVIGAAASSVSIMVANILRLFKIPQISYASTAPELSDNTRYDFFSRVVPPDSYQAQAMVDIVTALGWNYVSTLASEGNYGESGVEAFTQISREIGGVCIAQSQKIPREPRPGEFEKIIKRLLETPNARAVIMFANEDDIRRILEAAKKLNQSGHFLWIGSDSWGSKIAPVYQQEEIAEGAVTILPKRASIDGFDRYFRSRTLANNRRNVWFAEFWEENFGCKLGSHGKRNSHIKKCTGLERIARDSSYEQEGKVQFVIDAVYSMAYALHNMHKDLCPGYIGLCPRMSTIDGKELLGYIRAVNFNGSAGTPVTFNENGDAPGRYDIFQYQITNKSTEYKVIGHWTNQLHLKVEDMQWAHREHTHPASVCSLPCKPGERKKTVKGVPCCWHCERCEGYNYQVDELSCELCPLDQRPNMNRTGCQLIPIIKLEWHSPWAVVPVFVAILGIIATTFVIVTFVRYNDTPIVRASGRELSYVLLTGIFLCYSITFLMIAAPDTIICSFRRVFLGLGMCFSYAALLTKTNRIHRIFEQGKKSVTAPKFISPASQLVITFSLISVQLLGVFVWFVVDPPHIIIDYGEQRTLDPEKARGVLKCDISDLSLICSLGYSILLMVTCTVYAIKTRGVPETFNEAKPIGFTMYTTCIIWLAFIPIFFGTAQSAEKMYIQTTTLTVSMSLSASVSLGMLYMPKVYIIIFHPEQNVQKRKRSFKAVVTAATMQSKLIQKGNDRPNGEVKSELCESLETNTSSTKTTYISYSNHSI

[35] = biological target: Metabotropic glutamate receptor 1 (Homo sapiens) (UniProt Q13255); assay: Activity at human mGlu1 receptor expressed in CHO cells after 45 mins by intracellular inositol phosphates accumulation assay
Metabotropic glutamate receptor 1 (Homo sapiens), sequence (Q13255 19-1194 limits assumed): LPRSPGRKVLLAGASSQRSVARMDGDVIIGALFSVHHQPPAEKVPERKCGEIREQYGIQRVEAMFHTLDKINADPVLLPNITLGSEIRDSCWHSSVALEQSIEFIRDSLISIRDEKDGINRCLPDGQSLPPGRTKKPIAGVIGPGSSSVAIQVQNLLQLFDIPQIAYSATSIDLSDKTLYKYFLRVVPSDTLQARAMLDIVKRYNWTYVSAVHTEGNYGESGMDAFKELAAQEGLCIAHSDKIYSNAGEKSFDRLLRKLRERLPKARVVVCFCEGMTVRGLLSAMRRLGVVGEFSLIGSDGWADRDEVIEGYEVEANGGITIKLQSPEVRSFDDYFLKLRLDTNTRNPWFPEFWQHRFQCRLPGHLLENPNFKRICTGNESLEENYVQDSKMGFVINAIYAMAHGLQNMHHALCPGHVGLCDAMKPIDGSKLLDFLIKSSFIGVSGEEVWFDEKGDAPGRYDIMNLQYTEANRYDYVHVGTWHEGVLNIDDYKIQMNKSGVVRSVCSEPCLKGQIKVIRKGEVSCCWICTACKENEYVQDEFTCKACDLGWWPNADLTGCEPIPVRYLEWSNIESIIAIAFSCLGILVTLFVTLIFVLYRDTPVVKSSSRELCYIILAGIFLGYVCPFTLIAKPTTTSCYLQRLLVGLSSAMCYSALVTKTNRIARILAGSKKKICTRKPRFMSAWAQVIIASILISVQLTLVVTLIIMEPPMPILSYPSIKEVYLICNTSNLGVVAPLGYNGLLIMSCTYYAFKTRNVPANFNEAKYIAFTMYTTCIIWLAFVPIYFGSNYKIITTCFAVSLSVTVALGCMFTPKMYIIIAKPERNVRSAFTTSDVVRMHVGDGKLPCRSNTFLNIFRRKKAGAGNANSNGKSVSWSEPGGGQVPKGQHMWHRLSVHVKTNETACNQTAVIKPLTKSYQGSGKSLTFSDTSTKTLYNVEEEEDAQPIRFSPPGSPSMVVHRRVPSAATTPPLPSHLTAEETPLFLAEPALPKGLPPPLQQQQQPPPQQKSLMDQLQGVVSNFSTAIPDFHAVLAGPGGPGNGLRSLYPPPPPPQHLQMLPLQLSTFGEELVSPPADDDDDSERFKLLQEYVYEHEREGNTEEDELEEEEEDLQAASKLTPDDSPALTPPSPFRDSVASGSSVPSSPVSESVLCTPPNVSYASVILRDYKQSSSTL

[36] = biological target: Metabotropic glutamate receptor 5 (Homo sapiens) (UniProt P41594); assay: Activity at human mGlu5 receptor expressed in CHO cells after 45 mins by intracellular inositol phosphates accumulation assay
Metabotropic glutamate receptor 5 (Homo sapiens), sequence (P41594 21-1212 limits assumed): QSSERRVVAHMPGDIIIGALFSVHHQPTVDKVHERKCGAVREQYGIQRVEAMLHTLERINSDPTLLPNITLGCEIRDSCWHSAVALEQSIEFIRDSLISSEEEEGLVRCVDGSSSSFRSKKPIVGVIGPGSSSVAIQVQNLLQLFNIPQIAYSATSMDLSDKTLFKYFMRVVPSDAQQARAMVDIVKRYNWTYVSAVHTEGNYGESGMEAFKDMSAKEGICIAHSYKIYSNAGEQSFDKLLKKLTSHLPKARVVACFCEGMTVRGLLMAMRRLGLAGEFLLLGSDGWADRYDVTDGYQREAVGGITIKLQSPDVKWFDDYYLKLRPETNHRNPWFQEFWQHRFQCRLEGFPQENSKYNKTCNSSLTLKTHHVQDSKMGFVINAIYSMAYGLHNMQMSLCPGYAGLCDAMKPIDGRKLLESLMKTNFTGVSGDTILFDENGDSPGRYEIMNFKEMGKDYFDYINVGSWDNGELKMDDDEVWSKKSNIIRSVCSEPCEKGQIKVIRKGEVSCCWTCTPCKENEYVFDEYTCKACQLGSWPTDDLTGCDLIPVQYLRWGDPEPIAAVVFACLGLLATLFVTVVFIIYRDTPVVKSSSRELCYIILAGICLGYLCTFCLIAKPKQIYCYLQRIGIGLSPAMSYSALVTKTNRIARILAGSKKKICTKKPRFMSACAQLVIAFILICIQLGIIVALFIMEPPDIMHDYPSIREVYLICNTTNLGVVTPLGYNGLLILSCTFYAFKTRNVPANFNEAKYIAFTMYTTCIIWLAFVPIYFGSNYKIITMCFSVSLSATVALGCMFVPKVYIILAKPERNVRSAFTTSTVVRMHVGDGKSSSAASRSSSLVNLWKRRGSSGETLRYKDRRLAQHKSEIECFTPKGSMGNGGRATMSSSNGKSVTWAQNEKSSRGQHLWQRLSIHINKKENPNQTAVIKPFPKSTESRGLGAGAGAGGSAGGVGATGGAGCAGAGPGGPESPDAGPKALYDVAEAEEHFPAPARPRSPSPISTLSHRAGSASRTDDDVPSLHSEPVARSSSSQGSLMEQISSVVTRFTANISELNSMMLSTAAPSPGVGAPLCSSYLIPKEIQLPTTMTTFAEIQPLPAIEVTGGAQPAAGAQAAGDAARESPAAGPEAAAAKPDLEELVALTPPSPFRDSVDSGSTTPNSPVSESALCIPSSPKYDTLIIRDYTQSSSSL

Metabotropic glutamate receptor 4 (Rattus norvegicus), sequence (P31423 whole entry): as the sequence (P31423 whole entry) above

Compound `O=C(Nc1ccc(N2C(=O)c3cccc(Br)c3C2=O)c(Cl)c1)c1ccccn1` has an inhibition [1] of 96.6% and an IC50 ([2]; read-out: IC50) of 0.0118 µM.
With `O=C(Nc1cccc(OC(F)F)c1)c1ccccn1` the inhibition [1] was 99.1%.
For `O=C(Nc1ccc(N2C(=O)c3cccc([18F])c3C2=O)c(Cl)c1)c1ccccn1`, the Drug uptake (Cerebellum [3]) was “Active”, the metabolised at 5 min [4] was 90% and the Stability [5] was “Unstable”. For the same compound, the Drug uptake (Thalamus [6]) was “Active”, the Drug uptake (Cerebellum [7]) was “Active” and the Drug uptake [8] was “Active”. The Drug uptake (Cortex [9]) was “Active”, the Drug uptake (Striatum [10]) was “Active” and the Drug uptake [11] was 50%. For the same compound, the Drug uptake (Hippocampus [12]) was “Active”, the Drug uptake (Brain [13]) was “Active” and the Drug uptake [14] was 50%. The Drug uptake [15] was “Active”, the Drug uptake [16] was “Active” and the Drug uptake (Cortex [17]) was “Active”. For the same compound, the Drug uptake (Thalamus [18]) was “Active”, the Drug uptake [19] was “Active” and the Drug uptake [20] was “Active”. For the same compound, the Drug uptake (Hippocampus [21]) was “Active”, the Drug uptake (Brain [22]) was “Active” and the Drug uptake [23] was 50%. The Drug uptake [24] was “Active”, the Drug uptake (Hippocampus [25]) was “Active” and the Drug uptake (Striatum [26]) was “Active”. The Drug uptake [27] was 50%, the Drug uptake (Cortex [28]) was “Active” and the Drug uptake (Thalamus [29]) was “Active”. The Drug uptake (Striatum [30]) was “Active”, the Drug uptake (Brain [31]) was “Active” and the Drug uptake [32] was “Active”. The Drug uptake (Macaca mulatta) was “Active” and the Drug uptake (Cerebellum [33]) was “Active”.
For `O=C(Nc1ccc(N2C(=O)c3cccc(F)c3C2=O)c(Cl)c1)c1ccccn1`, the Activity [34] was “Active”, the Activity [35] was “Active” and the Activity [36] was “Active”. The inhibition [1] was 99.4% and the IC50 ([2]; read-out: IC50) was 0.0051 µM.
Work on `O=C(Nc1ccc(N2C(=O)c3cccc(I)c3C2=O)c(Cl)c1)c1ccccn1` yielded an inhibition [1] of 96%, an IC50 ([2]; read-out: IC50) of 0.0263 µM and an IC50 ([2]; read-out: pIC50 (converted)) of 0.0295 µM.
In the case of `COc1cc(NC(=O)c2ccccn2)ccc1Cl`, the inhibition [1] is reported as 100%.
For `Cc1cccc2c1C(=O)N(c1ccc(NC(=O)c3ccccn3)cc1Cl)C2=O`, the inhibition [1] was 99.4% and the IC50 ([2]; read-out: IC50) was 0.0042 µM.

Reference: ChEMBL document CHEMBL3351329, “Radiosynthesis and evaluation of an 18F-labeled positron emission tomography (PET) radioligand for metabotropic glutamate receptor subtype 4 (mGlu4)” (J Med Chem, 2014)
